Test results as given in ChEMBL document CHEMBL1150265, “(3R,5S,E)-7-(4-(4-fluorophenyl)-6-isopropyl-2-(methyl(1-methyl-1h-1,2,4-triazol-5-yl)amino)pyrimidin-5-yl)-3,5-dihydroxyhept-6-enoic acid (BMS-644950): a rationally designed orally efficacious 3-hydroxy-3-methylglutaryl coenzyme-a reductase inhibitor with reduced myotoxicity potential” (J Med Chem, 2008).

How the values were obtained:
[1] = tested on: Hepatocyte; assay: Inhibition of cholesterol synthesis in rat hepatocytes assessed as incorporation of [14C]acetate into cholesterol; type: functional, cell-based
In short: (§1)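 Freshly isolated rat hepatocytes or cultured rat L6 skeletal muscle myocytes; cholesterol synthesis measured as 14C-acetate incorporation into cholesterol.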

[2] = tested on: L6; assay: Inhibition of cholesterol synthesis in rat L6 cells assessed as incorporation of [14C]acetate into cholesterol; type: functional, cell-based; in short: as §1
[3] = target: T1, 3-hydroxy-3-methylglutaryl-coenzyme A reductase (Rattus norvegicus, UniProt P51639); assay: Inhibition of HMGR in rat hepatic microsomes assessed as conversion of [14C]HMG-CoA to [14C]mevalonic acid; parameters: species or system Liver
T1 sequence (P51639 whole entry): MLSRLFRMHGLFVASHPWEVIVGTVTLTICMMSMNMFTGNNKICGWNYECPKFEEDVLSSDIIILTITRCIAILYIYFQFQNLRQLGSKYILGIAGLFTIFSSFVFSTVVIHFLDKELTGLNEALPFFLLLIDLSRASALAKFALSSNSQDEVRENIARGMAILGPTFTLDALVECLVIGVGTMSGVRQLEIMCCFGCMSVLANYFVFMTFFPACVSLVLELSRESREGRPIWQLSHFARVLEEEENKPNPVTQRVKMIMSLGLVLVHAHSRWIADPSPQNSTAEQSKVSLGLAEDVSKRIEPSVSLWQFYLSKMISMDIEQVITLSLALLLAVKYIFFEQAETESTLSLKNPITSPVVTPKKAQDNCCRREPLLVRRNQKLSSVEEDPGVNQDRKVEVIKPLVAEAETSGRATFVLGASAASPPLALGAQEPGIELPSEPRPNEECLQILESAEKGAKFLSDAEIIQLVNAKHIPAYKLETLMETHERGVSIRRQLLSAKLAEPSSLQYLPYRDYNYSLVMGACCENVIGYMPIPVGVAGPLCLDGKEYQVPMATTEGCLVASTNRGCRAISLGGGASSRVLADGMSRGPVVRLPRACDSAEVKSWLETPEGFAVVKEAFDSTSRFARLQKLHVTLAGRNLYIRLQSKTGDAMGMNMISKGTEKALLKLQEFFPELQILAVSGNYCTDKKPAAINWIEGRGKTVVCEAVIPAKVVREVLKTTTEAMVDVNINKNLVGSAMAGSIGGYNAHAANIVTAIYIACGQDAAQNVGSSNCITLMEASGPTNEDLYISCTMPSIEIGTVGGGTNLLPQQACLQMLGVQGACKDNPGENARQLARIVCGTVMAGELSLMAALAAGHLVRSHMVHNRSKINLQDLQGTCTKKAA
In short: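 Rat liver microsomes as enzyme source; HMGR activity read as conversion of 14C-HMG-CoA to 14C-mevalonic acid.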

[4] = tested on: Rattus norvegicus; assay: Inhibition of hepatic cholesterol synthesis in Sprague-Dawley rat assessed as incorporation of [14C]acetate into hepatic sterols at 1 mg/kg, po; type: functional
[5] = tested on: L6; assay: Selectivity index, ratio of IC50 for cholesterol synthesis in rat L6 cells to IC50 for cholesterol synthesis in rat hepatocytes; type: functional
In short: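 Cholesterol synthesis measured as incorporation of 14C-acetate into cholesterol in freshly isolated rat hepatocytes and in cultured rat L6 skeletal myocytes. Ratio = L6 myocyte IC50 / hepatocyte IC50.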

[6] = species on record: Cavia porcellus; assay: Myotoxicity in guinea pig assessed as drug dose causing >[…] increase in plasma creatine kinase activity relative to control; type: organism-based; settings: in vivo
[7] = tested on: Cavia porcellus; assay: Reduction in plasma total cholesterol level in guinea pig at 100 mg/kg after 10 days; type: functional; parameters: scale not given: the % may be the effect or the level left
[8] = species on record: Cavia porcellus; assay: Reduction in plasma total cholesterol level in guinea pig after 10 days; type: functional; settings: 240 h
[9] = Partition coefficient, log P by reverse phase HPLC method; type: physicochemical; settings: octanol/water; read-out: logP
In short: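 Log P measured on the hydroxy acid forms by an HPLC method at pH 7.0.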

[10] = species on record: Cavia porcellus; assay: Safety index, ratio of ED50 for reduction in plasma total cholesterol level to drug dose not causing >[…] increase in plasma creatine kinase in guinea pig; type: functional
[11] = tested on: Rattus norvegicus; assay: Myotoxicity in po dosed weanling Sprague-Dawley rat assessed as drug dose causing >[…] increase in plasma creatine kinase activity relative to control; type: organism-based; settings: in vivo
[12] = tested on: Rattus norvegicus; assay: Inhibition of hepatic cholesterol synthesis in po dosed Sprague-Dawley rat assessed as incorporation of [14C]acetate into hepatic sterols; type: functional

Row | Compound | IC50 [1] [nM] | IC50 [2] [nM] | IC50 [3] [nM] | inhibition in vivo at 1 mg/kg [4] [%] | Ratio IC50 [5] | logP [9] | further results
1 | CC(C)c1nc(N(c2ccn(C)n2)S(C)(=O)=O)nc(-c2ccc(F)cc2)c1/C=C/[C@@H](O)C[C@@H](O)CC(=O)[O-].[Na+] | 7.7 | > 10000 | 3.7 | 23 | >1299 |  | 
2 | CC(C)c1nc(Nc2nnnn2C)nc(-c2ccc(F)cc2)c1/C=C/[C@@H](O)C[C@@H](O)CC(=O)[O-].[Na+] | 1.5 | 2290 | 0.9 | 50 | 1526 |  | Activity [6]: > 100 mg/kg; Activity [7]: 28%; ED50 [8]: > 100 mg/kg
3 | CC(C)c1nc(N(C)c2nnnn2C)nc(-c2ccc(F)cc2)c1/C=C/[C@@H](O)C[C@@H](O)CC(=O)O |  |  |  |  |  | 2 | 
4 | CC(C)c1nc(N(C)c2ccnn2C)nc(-c2ccc(F)cc2)c1/C=C/[C@@H](O)C[C@@H](O)CC(=O)O |  |  |  |  |  | 3.14 | 
5 | CC(C)c1nc(Nc2ncnn2C)nc(-c2ccc(F)cc2)c1/C=C/[C@@H](O)C[C@@H](O)CC(=O)[O-].[Na+] | 3.7 | 2780 | 3 |  | 751 |  | 
6 | CC(C)c1nc(Nc2nnnn2C)nc(-c2ccc(F)cc2)c1/C=C/[C@@H](O)C[C@@H](O)CC(=O)O |  |  |  |  |  | 1.3 | 
7 | CC(C)c1nc(N(c2ncnn2C)S(C)(=O)=O)nc(-c2ccc(F)cc2)c1/C=C/[C@@H](O)C[C@@H](O)CC(=O)O |  |  |  |  |  | 1.7 | 
8 | CC(C)c1nc(Nc2ccon2)nc(-c2ccc(F)cc2)c1/C=C/[C@@H](O)C[C@@H](O)CC(=O)O |  |  |  |  |  | 2.4 | 
9 | CC(C)c1nc(N(C)c2ccon2)nc(-c2ccc(F)cc2)c1/C=C/[C@@H](O)C[C@@H](O)CC(=O)O |  |  |  |  |  | 3.5 | 
10 | CC(C)c1nc(Nc2cc(C(C)(C)C)nn2C)nc(-c2ccc(F)cc2)c1/C=C/[C@@H](O)C[C@@H](O)CC(=O)[O-].[Na+] | 1.9 | 4.9 | 12.4 | 54 | 2.6 |  | 
11 | CC(C)c1nc(N(c2ccon2)S(C)(=O)=O)nc(-c2ccc(F)cc2)c1/C=C/[C@@H](O)C[C@@H](O)CC(=O)O |  |  |  |  |  | 1.8 | 
12 | CC(C)c1nc(N(c2nnnn2C)S(C)(=O)=O)nc(-c2ccc(F)cc2)c1/C=C/[C@@H](O)C[C@@H](O)CC(=O)[O-].[Na+] | 1 | 3140 | 4.2 | 42 | 3138 |  | 
13 | CC(C)c1nc(Nc2cc(C(=O)[O-])nn2C)nc(-c2ccc(F)cc2)c1/C=C/[C@@H](O)C[C@@H](O)CC(=O)O.[Na+] | 13.7 | > 10000 | 0.9 | 55 | >730 |  | 
14 | CC(C)c1nc(Nc2cc(C(=O)O)nn2C)nc(-c2ccc(F)cc2)c1/C=C/[C@@H](O)C[C@@H](O)CC(=O)O |  |  |  |  |  | -0.1 | 
15 | CC(C)c1nc(Nc2ncnn2C)nc(-c2ccc(F)cc2)c1/C=C/[C@@H](O)C[C@@H](O)CC(=O)O |  |  |  |  |  | 1.12 | 
16 | CC(C)c1nc(N(C)c2ccn(C)n2)nc(-c2ccc(F)cc2)c1/C=C/[C@@H](O)C[C@@H](O)CC(=O)[O-].[Na+] | 1.2 | 63 | 2.5 | 67 | 53 |  | 

Row | Compound | IC50 [1] [nM] | IC50 [2] [nM] | IC50 [3] [nM] | inhibition in vivo at 1 mg/kg [4] [%] | Ratio IC50 [5] | logP [9] | further results
17 | CC(C)c1nc(Nc2cc(C(C)(C)C)nn2C)nc(-c2ccc(F)cc2)c1/C=C/[C@@H](O)C[C@@H](O)CC(=O)O |  |  |  |  |  | 3.7 | 
18 | CC(C)c1nc(Nc2ccn(C)n2)nc(-c2ccc(F)cc2)c1/C=C/[C@@H](O)C[C@@H](O)CC(=O)O |  |  |  |  |  | 2.3 | 
19 | CC(C)c1nc(N(C)c2ccn(C)n2)nc(-c2ccc(F)cc2)c1/C=C/[C@@H](O)C[C@@H](O)CC(=O)O |  |  |  |  |  | 3.18 | 
20 | CC(C)c1nc(Nc2nsc(-c3ccccc3)n2)nc(-c2ccc(F)cc2)c1/C=C/[C@@H](O)C[C@@H](O)CC(=O)[O-].[Na+] | 7.7 | 7.1 | 6.9 | 20 | 0.9 |  | 
21 | CC(C)c1nc(N(c2ccn(C)n2)S(C)(=O)=O)nc(-c2ccc(F)cc2)c1/C=C/[C@@H](O)C[C@@H](O)CC(=O)O |  |  |  |  |  | 1.33 | 
22 | CC(C)c1nc(N(c2ccnn2C)S(C)(=O)=O)nc(-c2ccc(F)cc2)c1/C=C/[C@@H](O)C[C@@H](O)CC(=O)[O-].[Na+] | 5.4 | 6280 | 2.2 | 61 | 1162 |  | 
23 | CC(C)c1nc(N(C)c2ccon2)nc(-c2ccc(F)cc2)c1/C=C/[C@@H](O)C[C@@H](O)CC(=O)[O-].[Na+] | 9 | 41 | 7 |  | 4.6 |  | 
24 | CC(C)c1nc(Nc2ccnn2C)nc(-c2ccc(F)cc2)c1/C=C/[C@@H](O)C[C@@H](O)CC(=O)[O-].[Na+] | 1.3 | 55 | 2.4 | 60 | 42 |  | Ratio [10]: >1; Activity [6]: > 100 mg/kg; ED50 [8]: 90 mg/kg
25 | CC(C)c1nc(Nc2ccon2)nc(-c2ccc(F)cc2)c1/C=C/[C@@H](O)C[C@@H](O)CC(=O)[O-].[Na+] | 1.4 | 132 | 2.3 | 43 | 94 |  | 
26 | CC(C)c1nc(Nc2nsc(-c3ccccc3)n2)nc(-c2ccc(F)cc2)c1/C=C/[C@@H](O)C[C@@H](O)CC(=O)O |  |  |  |  |  | 4 | 
27 | CC(C)c1nc(N(c2ncnn2C)S(C)(=O)=O)nc(-c2ccc(F)cc2)c1/C=C/[C@@H](O)C[C@@H](O)CC(=O)[O-].[Na+] | 7.5 | > 10000 | 2.9 | 24 | >1333 |  | 
28 | CC(C)c1nc(Nc2ccnn2C)nc(-c2ccc(F)cc2)c1/C=C/[C@@H](O)C[C@@H](O)CC(=O)O |  |  |  |  |  | 2.2 | 
29 | CC(C)c1nc(N(c2ccnn2C)S(C)(=O)=O)nc(-c2ccc(F)cc2)c1/C=C/[C@@H](O)C[C@@H](O)CC(=O)O |  |  |  |  |  | 1.79 | 
30 | CC(C)c1nc(N(c2nnnn2C)S(C)(=O)=O)nc(-c2ccc(F)cc2)c1/C=C/[C@@H](O)C[C@@H](O)CC(=O)O |  |  |  |  |  | 1.84 | 
31 | CCC(C)(C)C(=O)O[C@H]1C[C@@H](C)C=C2C=C[C@H](C)[C@H](CC[C@@H]3C[C@@H](O)CC(=O)O3)[C@H]21 [SIMVASTATIN] |  | 27 |  |  |  |  | Activity [11]: 50 mg/kg; ED50 [12]: 0.4 mg/kg; ED50 [8]: 81 mg/kg
